Screens (PubChem BioAssay)
In the library only some 5% were active in any assay of this set; here they are far more common.
CSC inhib: cancer stem cell viability inhibitors, primary screen, luminescence. cancer stem cell-like cells viability. 1.1% of 300,000 active. inhibition, % at 7.5 µM; in the data active = inhibition above about 75%; tested in HMLE shEcad cells
CHOP UPR activ: activators of apoptotic CHOP UPR arm, primary screen, cell-based, CHO-CHOP luciferase reporter, luminescence, uHTS. UPR activation; percent of tunicamycin response over DMSO baseline. activation, % at 10 µM. 0.34% of 330,000 active;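 active = at 10 µM dose, activation of 40% or more, normalized to positive control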
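Assay system: CHO cells with stable CHOP pathway luciferase reporter; Buffer or medium: F12 plus 10% serum; Times: 16-18 h cell attachment, then 6 h compound exposure, 37 °C; Signal: luciferase luminescence; Read-out basis: percent activation relative to tunicamycin control; Control set: tunicamycin high control, DMSO low control.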
Mdm2-MdmX inh: inhibitors of human Mdm2-MdmX association, primary screen, cell-based, luminescence, split luciferase, SaOS-2, uHTS | Protein Mdm4 (Homo sapiens) + E3 ubiquitin-protein ligase Mdm2 (Homo sapiens), … | AID 485346, 2010 | inhibition, % at 8 µM | SaOS-2 split-luciferase Mdm2/MdmX complementation | 3% of 330,000 active;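 active = inhibition of at least 50% at 8 µM in the primary screen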
Target sequence (O15151 whole entry, looked up): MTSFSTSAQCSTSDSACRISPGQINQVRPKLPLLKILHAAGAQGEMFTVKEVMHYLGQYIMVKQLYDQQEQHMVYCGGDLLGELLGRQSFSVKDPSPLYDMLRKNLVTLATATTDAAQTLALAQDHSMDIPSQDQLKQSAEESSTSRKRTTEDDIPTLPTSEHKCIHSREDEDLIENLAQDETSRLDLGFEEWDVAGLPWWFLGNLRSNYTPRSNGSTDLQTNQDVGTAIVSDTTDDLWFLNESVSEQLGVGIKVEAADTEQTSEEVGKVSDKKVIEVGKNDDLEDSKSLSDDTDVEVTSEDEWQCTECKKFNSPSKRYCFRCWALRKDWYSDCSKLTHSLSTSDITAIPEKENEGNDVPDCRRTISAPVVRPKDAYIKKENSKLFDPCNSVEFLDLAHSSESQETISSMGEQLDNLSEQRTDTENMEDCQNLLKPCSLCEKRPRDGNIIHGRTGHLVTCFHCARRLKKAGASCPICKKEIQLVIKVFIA
Target sequence (Q00987 whole entry, looked up): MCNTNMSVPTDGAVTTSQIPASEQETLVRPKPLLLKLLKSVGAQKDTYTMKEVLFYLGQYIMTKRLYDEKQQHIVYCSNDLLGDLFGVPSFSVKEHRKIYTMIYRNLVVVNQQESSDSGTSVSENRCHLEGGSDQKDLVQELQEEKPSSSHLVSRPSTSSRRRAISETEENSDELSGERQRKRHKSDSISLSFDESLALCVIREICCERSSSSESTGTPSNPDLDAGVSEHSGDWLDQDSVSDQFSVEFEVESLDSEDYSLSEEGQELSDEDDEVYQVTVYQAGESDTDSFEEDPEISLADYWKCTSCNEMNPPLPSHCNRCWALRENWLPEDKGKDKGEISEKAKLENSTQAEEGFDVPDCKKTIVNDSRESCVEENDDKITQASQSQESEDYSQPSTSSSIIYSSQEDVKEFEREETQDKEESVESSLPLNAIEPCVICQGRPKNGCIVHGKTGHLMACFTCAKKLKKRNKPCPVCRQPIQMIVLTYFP
Beta cell apopt: inhibitors of cytokine-induced beta cell apoptosis, primary screen, luminescence | AID 435005, 2010 | INS-1E cytokine-induced death, ATP luminescence, 48 h; percent of positive-control rescue, neutral wells zero | 0.8% of 300,000 active | protection from apoptosis, % (test concentration not listed);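 active = Every replicate reaches about 75%, or at least half do and their mean reaches it too, limit read from the data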;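 note: higher means more ATP so stronger rescue from cytokine killing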
T cruzi inh: inhibitors of intracellular T. cruzi growth, primary screen, luminescence, NIH3T3 host cells; 1.4% of 300,000 active; inhibition, % (test concentration not listed); T. cruzi beta-gal in NIH3T3, 90 h;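 active = mean inhibition across valid replicates above about 55%, limit read from the data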;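 note: signal also drops with host cell toxicity which is not excluded here; higher percent means less beta-gal luminescence so fewer parasites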
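System – NIH/3T3 host cells with β-galactosidase reporter T. cruzi · Doses – single 50 nL compound addition per well in DMSO · Reagent – 5000 T. cruzi trypomastigotes/well · Medium – Low-serum DMEM with 2% FBS · Timing – ≥90 h infection period, 3 h prior cell attachment · Evaluation – parasite load inhibition, % · Technique – GalScreen luminescence, 60 min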
XBP1 UPR activ: activators of adaptive XBP1 UPR arm, primary screen, cell-based, CHO-XBP1 luciferase reporter, luminescence, uHTS | activation, % at 20 µM | AID 463104, 2010 | IRE1-XBP1 UPR activation; percent of tunicamycin response, DMSO as zero | 0.33% of 330,000 active;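 active = versus positive control, 20 µM dose yields 30% or more activation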
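incubation = overnight seeding at 37 °C, 6 h compound treatment at 37 °C | assay system = CHO-XBP1 cells stably carrying IRE1-XBP1-driven luciferase reporter | input = 1000 cells per well | detection = luciferase luminescence | dosing = single point, 20 µM final compound, 1% DMSO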
Large screens that a line does not name were inactive.

CCOC(=O)C1C(c2ccc([N+](=O)[O-])cc2)C2C(=O)NN=C2CC1(C)O (centres undefined)	none
CCOCCCN(C)C1CCN(S(=O)(=O)c2csc(C(N)=O)c2)CC1	none
COC(=O)c1ccc(/C=C/c2c(-c3ccc(OC)cc3)oc3ccccc23)cc1	CSC inhib 109
COc1ccccc1NC(=O)COC(=O)c1ccc([N+](=O)[O-])s1	none
COc1cc(/C=C/C(=O)c2ccc3c(c2)OCO3)cc(Cl)c1O	CSC inhib 113.1
Cc1ccc(S(=O)(=O)N2CCC(C(=O)Nc3ccc(C(C)C)cc3)CC2)cc1	CSC inhib 75 (no result: T cruzi inh)
COc1cc(C)ccc1OCCCCNCc1ccccc1	none
O=C(c1ccc(Cl)cc1)N(Cc1ccccc1F)N1C(=O)CCCC1=O	none
CC(C)(C)NCC1(CO)SC(N)=NC1=O (centres undefined)	T cruzi inh 57
COc1ccc(-c2cc(C(F)F)n3ncc(C(=O)N4CCCCC4)c3n2)cc1	T cruzi inh 89
O=c1oc(-c2ccc(O)c(O)c2)cc2cc(O)cc(O)c12	none (no result: CSC inhib, Beta cell apopt, T cruzi inh)
Cc1cc(OCCOCCN2CCCC2)ccc1C(C)C	T cruzi inh 57
O=C(NNC(=O)c1cc(Cl)ccc1O)c1ccc(NS(=O)(=O)c2cccs2)cc1	CSC inhib 95.3 (no result: Beta cell apopt)
COc1ccc(-c2cc3nc(-c4ccccc4)cc(N4CCCC(O)C4)n3n2)cc1 (centres undefined)	CSC inhib 94, T cruzi inh inconclusive
COc1ccc(C2CC(=O)N(CCCN(C)CCc3ccc(OC)c(OC)c3)C2)cc1 (centres undefined)	T cruzi inh 64.1
COc1ccc(OC)c(S(=O)(=O)ON2C(=O)c3ccccc3C2=O)c1	none
Cc1cc2c(NC(=O)Nc3ccc(C(F)(F)F)cc3)cccc2nn1	T cruzi inh 69
Cc1ccccc1Nc1nc(N)nc(COC(=O)c2c(C)noc2C)n1	none (no result: T cruzi inh)
O=C1c2ccccc2C(=O)N1CC#CCN1CCN(C(c2ccccc2)c2ccccc2)CC1	CSC inhib 96
O=C(CN1C(=O)c2ccccc2C1=O)c1ccccc1	none
CC1(c2ccccc2)CC(C)(C)N2C(=O)/C(=C3\SC(=S)NC3=O)c3cccc1c32 (centres undefined)	CSC inhib 105 (no result: CHOP UPR activ, Mdm2-MdmX inh, XBP1 UPR activ)
O=C(NCc1cccnc1)C(=O)Nc1nc(C23CC4CC(CC(C4)C2)C3)cs1	Beta cell apopt 161
CC(C)C(=O)N1CCN(c2ccc(NC(=O)c3ccc(Br)o3)cc2)CC1	none (no result: CSC inhib)
CN1CCc2c(sc(NC(=O)Cc3ccccc3)c2C(N)=O)C1	none
O=C(NNC(=O)c1ccncc1)Nc1cccc(C(F)(F)F)c1	none (no result: CSC inhib)
O=C(Nc1cccc(-c2csc(-c3ccccc3)n2)c1)c1cccs1	CSC inhib 192
Cc1ccc(Sc2cc(C(=O)NCCCN(C)C)c3ccccc3n2)cc1	T cruzi inh 56.0
COc1ccc(CNCCc2ccc(Cl)cc2)cc1OCc1ccccc1	T cruzi inh 70
CN1CCN(S(=O)(=O)c2cccc(C(=O)Nc3cc(C(F)(F)F)ccc3N3CCCCC3)c2)CC1	CSC inhib 87
CCOc1ccc(NC(=O)CCSc2nc3c(c(CC)c2C#N)C(=O)CC(C)(C)C3)cc1	T cruzi inh 55.0
COc1ccc2c(c1)sc(=NC(=O)CS(=O)(=O)c1ccc(F)cc1)n2C	T cruzi inh 63 (no result: Beta cell apopt)
CC(C)(CO)Cc1cc(C(C)(C)C)c(O)c(C(C)(C)C)c1	none (no result: T cruzi inh)
O=C(N/N=C/c1cc([N+](=O)[O-])ccc1O)c1cccc2cc[nH]c12	CSC inhib 88, Beta cell apopt 100, T cruzi inh 57
Cc1csc(-c2cnn(-c3ccccc3)c2NC(=O)c2cccc(C(F)(F)F)c2)n1	none
COc1ccc(C(C#N)c2ccc(Cl)nn2)cc1 (centres undefined)	none (no result: Beta cell apopt)
O=C(Cn1ccc2cc(S(=O)(=O)N3CCCCC3)ccc21)NCc1ccccc1F	none
O=C1CC(c2ccc(F)cc2)CC2=C1C=Nc1ccccc1N2 (centres undefined)	CSC inhib 103
CCCCNC(=O)CC(C(=O)N1CCc2ccccc21)n1ccnc1 (centres undefined)	none (no result: CSC inhib)
Cc1ccc(N(CC(=O)Nc2cc(C)cc(C)c2)S(=O)(=O)c2c(C)noc2C)cc1	Beta cell apopt 102.0
Cc1cc(C)c(OCCOCCN(C)C)c(Br)c1	none
CN(C)/C=C1/Sc2ccccc2C1=O	none
COc1ccc(CCNC(=O)C2CCCN2S(=O)(=O)c2cccc3nsnc23)cc1OC (centres undefined)	none
CN(C)CCNC(=O)c1cc(Sc2ccc(F)cc2)nc2ccccc12	T cruzi inh 65.0
O=C(Cn1cnc([N+](=O)[O-])n1)N/N=C/c1cccc2ccccc12	none
O=S(=O)(N1CCCCC1)N1CCN(CC(O)COc2ccc3cc(Br)ccc3c2)CC1 (centres undefined)	T cruzi inh 55
Cc1c(Cl)cccc1NC(=O)COC(=O)c1c2c(nc3ccccc13)CCN(Cc1ccccc1)C2	T cruzi inh 68
COc1ccc(C(=O)NCC(=O)OCc2ccc(F)cc2)cc1	none
C=CCn1c(COc2ccccc2)nnc1SCC(=O)N/N=C/c1cc(Cl)ccc1O	none
Oc1ccc(/C=N/n2cnn(Cc3ccccc3Cl)c2=S)c(O)c1	CSC inhib 78
N#C/C(=C\c1ccccc1[N+](=O)[O-])C(=O)NCc1ccccc1	none
O=C(NCc1ccccc1)C(=O)Nc1nc(C23CC4CC(CC(C4)C2)C3)cs1	none
Nc1ccc(S(=O)(=O)NNC(=O)C(=O)NNc2ccccc2)cc1	T cruzi inh 67
COC(=O)c1ccc(CSc2nc3c(cnn3-c3ccc(C)c(C)c3)c(=O)[nH]2)o1	none (no result: Beta cell apopt, T cruzi inh)
Cc1cccc(N(Cc2ccccc2)C(=O)CCl)c1	T cruzi inh 72.1 (no result: CSC inhib, CHOP UPR activ, Mdm2-MdmX inh, Beta cell apopt, XBP1 UPR activ)
Cc1ccc(CNC(=O)CCC2CCCN(Cc3cccc4ncccc34)C2)o1 (centres undefined)	T cruzi inh 66
Cc1ccc(NC(=O)CCC(=O)OCc2ccc(Br)cc2)cc1	none
